Like-named read-outs stand apart in the source and are kept apart here.
Tests used:
TgME49-EW bradyzoites = experiment: Ex vivo purified; type: cell-based, Toxoplasma gondii; conditions: 3X EC90, 4 h washout vs continual treatment
TgME49-Fluc [1] = experiment: Luciferase-based tachyzoite growth inhibition assay; type: cell-based, Toxoplasma gondii; conditions: for EC50: read-out: TgM49 EC50
TgME49-EW intact cysts = experiment: Intact tissue cyst treatment and plaque outgrowth assay; type: cell-based, Toxoplasma gondii
Outline: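 Percoll-purified brain tissue cysts (10 per compound) were exposed to 3xEC90 in tubes at 37°C for 4 or 24 h, then washed 3× with PBS. Bradyzoites were freed by acid-pepsin, neutralized, and split into parallel 6-well plates with compound (constant) or without (washout). Plates ran 12−14 days at 37°C, 5% CO2. Plaques were ethanol-fixed, crystal-violet stained, counted by microscopy and normalized to the DMSO control.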

TgME49-Fluc [2] = experiment: Time dependent tachyzoite inhibition, 4 h washout vs 72 h continuous; type: cell-based, Toxoplasma gondii; conditions: vs continuous 72 h
[3] = tested on: Tg68pBAG1:nLuc,DHFR bradyzoites; experiment: In vitro differentiated bradyzoite growth inhibition; type: cell-based, Toxoplasma gondii; conditions: for EC50: Toxoplasma gondii
Pharmacokinetics in mice = type: in vivo, CD-1 mice; conditions: 10 mg/kg PO
Outline: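 Fasted male CD-1 mice (3 per group) received a single oral 10 mg/kg dose as a suspension. Blood and brain were sampled at 1, 3 and 8 h. Plasma was obtained by centrifugation and stored below −20 °C. Plasma and brain concentrations were measured by LC−MS/MS. Parameters came from noncompartmental analysis, and brain/plasma ratio is given at the indicated time.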

hERG = hERG (Homo sapiens, UniProt Q12809); experiment: hERG inhibition in CHO cell; type: cell-based; conditions: read-out: hERG inhibition CHO cell IC50
Plasma protein binding [4] = type: in vitro ADME
Brain homogenate binding = type: in vitro ADME; conditions: CD-1 mouse brain homogenate
THP-1 cells = experiment: Host cell cytotoxicity, THP-1; type: cell-based, human
Outline: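 THP-1 cells were seeded at 10×10^3/well and differentiated with 10 ng/mL PMA for 24 h before compound addition. Compounds were given as a 10-dose 3-fold series from a 120 μM 2x working solution for 72 h at 37°C, 5% CO2. Viability was read by CellTiter-Glo luminescence.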

Plasma protein binding [5] = type: in vitro ADME; conditions: CD-1 mouse plasma
[6] = Microsomal stability, mouse liver microsomes; type: in vitro ADME
MDCK-MDR1 = type: in vitro ADME
TgRH-PheRS[L497I]-FLuc = experiment: Growth inhibition of PheRS L497I resistant line vs parental line; type: cell-based, Toxoplasma gondii; conditions: EC50 fold resistance, TgL497I vs parental TgRHΔhxgprtΔku80
Outline: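 Firefly-luciferase tachyzoites were used: the PheRS[L497I] line, made in the parental TgRHΔΔ-FLuc (type I) strain, and the parental line itself. Each well of confluent HFF got 5×10^3 fresh tachyzoites and a 3-fold compound series, at 0.1% DMSO final. After 72 h at 37°C, cells were lysed and luciferase read. […] FR = resistant EC50 / parental EC50.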

HepG2 cells = experiment: Host cell cytotoxicity, HepG2; type: cell-based, human
TgME49-FLuc tachyzoites [7] = conditions: for Survivors / Culture positive / Plaque positive: n=8
TgME49-FLuc tachyzoites [8] = type: in vivo, Toxoplasma gondii; conditions: Ifngr1-/- mice, 0.25 mg/ml in drinking water, n=11
[9] = Toxoplasma gondii, read-out: TgME49 EC90
[10] = formulation A, na = not detected
[11] = Experiment 1, 0.25 mg/ml in drinking water

hERG, sequence (Q12809 whole entry): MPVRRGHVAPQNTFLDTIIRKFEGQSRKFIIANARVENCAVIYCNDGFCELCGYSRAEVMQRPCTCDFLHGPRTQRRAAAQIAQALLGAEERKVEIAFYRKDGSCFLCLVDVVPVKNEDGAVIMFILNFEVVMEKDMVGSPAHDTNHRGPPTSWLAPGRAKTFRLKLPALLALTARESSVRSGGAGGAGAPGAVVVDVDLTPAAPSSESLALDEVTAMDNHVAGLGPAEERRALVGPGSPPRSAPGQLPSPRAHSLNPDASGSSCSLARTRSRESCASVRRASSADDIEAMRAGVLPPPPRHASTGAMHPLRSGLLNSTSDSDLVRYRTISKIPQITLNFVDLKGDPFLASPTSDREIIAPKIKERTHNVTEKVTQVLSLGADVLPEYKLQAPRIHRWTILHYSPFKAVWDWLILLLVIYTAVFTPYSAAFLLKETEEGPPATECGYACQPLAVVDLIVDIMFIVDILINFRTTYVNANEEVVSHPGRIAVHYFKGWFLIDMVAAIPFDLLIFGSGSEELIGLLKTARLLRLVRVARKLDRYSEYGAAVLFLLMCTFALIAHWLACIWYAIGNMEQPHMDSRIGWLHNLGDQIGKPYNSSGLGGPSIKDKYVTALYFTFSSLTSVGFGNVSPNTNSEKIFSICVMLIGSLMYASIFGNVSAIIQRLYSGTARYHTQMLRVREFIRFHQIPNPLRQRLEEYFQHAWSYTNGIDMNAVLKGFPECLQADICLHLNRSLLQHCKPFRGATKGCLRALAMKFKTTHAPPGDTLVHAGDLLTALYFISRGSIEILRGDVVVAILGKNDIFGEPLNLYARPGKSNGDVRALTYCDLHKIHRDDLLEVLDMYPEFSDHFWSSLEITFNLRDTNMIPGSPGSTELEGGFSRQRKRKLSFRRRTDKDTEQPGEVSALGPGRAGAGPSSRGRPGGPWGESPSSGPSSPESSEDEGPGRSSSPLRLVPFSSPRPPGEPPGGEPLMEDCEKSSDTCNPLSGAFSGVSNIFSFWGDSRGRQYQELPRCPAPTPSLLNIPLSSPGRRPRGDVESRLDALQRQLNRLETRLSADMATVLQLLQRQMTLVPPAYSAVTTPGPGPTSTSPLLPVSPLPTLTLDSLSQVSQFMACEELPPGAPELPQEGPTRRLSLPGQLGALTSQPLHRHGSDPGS

In the case of `O=C1C(O)=C([C@H]2CC[C@H](c3ccc(Cl)cc3)CC2)C(=O)c2ccccc21` [Atovaquone], the “inhibition of outgrowth of liberated bradyzoites (in words)” value (TgME49-EW bradyzoites) is reported as “only active when used continuously”, the EC50 (TgME49-Fluc [1]; Toxoplasma gondii) is reported as 71 nM and the EC90 (TgME49-Fluc [1]; [9]) is reported as 163 nM. The “activity on intact cysts (in words)” value (TgME49-EW intact cysts; 3X EC90, 24 h treatment) was “among the most effective compounds in this assay”, the “potency after 4 h treatment vs continuous treatment (in words)” value (TgME49-Fluc [2]) was “only effective when used for 72 h treatment” and the EC50 ([3]; pH 8.2, read-out: Tg68 EC50 (Alkaline)) was 1590 nM. The EC50 ([3]; read-out: Tg68 EC50 (Glutamine)) was 52 nM.
With `COc1ccc(NC(=O)N2CCCCN3[C@H](CN(C)C)[C@H](c4ccc(C#Cc5ccccc5)cc4)[C@@H]3C2)cc1` [BRD7929] the “Plasma Cmax/D” value (Pharmacokinetics in mice; formulation A (75% PEG300, 25% D5W), na = not detected) was 40.6 ± 10.4 ng/mL, the “Mouse B/P (time)” value (Pharmacokinetics in mice; formulation A, 8h) was 4.4 (8h) and the “Brain AUClast/D” value (Pharmacokinetics in mice; [10]) was 807 ng·h/mL. The “Brain Cmax/D” value (Pharmacokinetics in mice; [10]) was 179 ± 60.7 ng/mL, the “Plasma AUClast/D” value (Pharmacokinetics in mice; [10]) was 220.9 ng·h/mL and the IC50 (hERG) was 540 nM. The “Plasma protein binding % (human)” value (Plasma protein binding [4]) was 99.56%, the “Brain Homogenate binding %(CD-1 mouse)” value (Brain homogenate binding) was 99.98% and the SSII (THP-1 cells; THP-1 CC50 / EC50 TgME49) was 24. The CC50 (THP-1 cells; read-out: THP-1 CC50, Table 2) was 1010 nM, the “Plasma protein binding % (CD-1 mouse)” value (Plasma protein binding [5]) was 99.6% and the “Eh (hepatic extraction)” value ([6]; calculated with mouse liver blood flow of 90ml/min/kg, second value of cell) was 0.40. It also gave a Microsomal stability mouse ([6]; mouse liver microsomes, first value of cell) of 15.41 µL/min/mg, an EC90 (TgME49-Fluc [1]; read-out: Tg EC90, Table 3) of 134 ± 85 nM and an EC50 (TgME49-Fluc [1]; ME49 expressing firefly luciferase, Table 2) of 41 nM. For the same molecule, the EC90 (TgME49-Fluc [1]; read-out: TgME49 EC90, ME49 expressing firefly luciferase, Table 2) was 139 nM, the “inhibition of outgrowth from intact cysts” value (TgME49-EW intact cysts; 3X EC90, 24 h treatment followed by washing and plating without compound) was “up to 50%” and the “MDCK-MDR1 Permeability A-B Papp” value (MDCK-MDR1) was 0.28 10^−6cm/s. The “MDCK-MDR1 Permeability B-A Papp” value (MDCK-MDR1) was 9.62 10^−6cm/s, the “TgL497I EC50/ Parental EC50 (FR)” value (TgRH-PheRS[L497I]-FLuc) was 78 and the SI (HepG2 cells; HepG2 CC50 / EC50 TgME49) was 147. The CC50 (HepG2 cells; read-out: HepG2 CC50, Table 2) was 6070 nM, the “fold elevation of bradyzoite EC50 compared to tachyzoite conditions” value ([3]; in vitro differentiated bradyzoites vs tachyzoites) was 3 to 5 fold and the weight loss (TgME49-FLuc tachyzoites [7]; Experiment 1, 10 mg/kg QD) was “little weight loss”. For the same molecule, the Survivors (TgME49-FLuc tachyzoites [7]; Experiment 1, 10 mg/kg QD p.o. 4-10 DPI) was 8, the Culture positive (TgME49-FLuc tachyzoites [7]; Experiment 1, 10 mg/kg QD, outgrowth in HFF culture) was 1 and the Plaque positive (TgME49-FLuc tachyzoites [7]; Experiment 1, 10 mg/kg QD, plaquing assay after 14 days) was 1. For the same molecule, the “EC50 of recovered parasites” value (TgME49-FLuc tachyzoites [7]; Experiment 1, 10 mg/kg QD, EC50 determination using TgME49 expressing firefly luciferase) was “No change” and the “mice harboring chronic infection (of 8)” value (TgME49-FLuc tachyzoites [7]; Experiment 1, 10 mg/kg QD, brain homogenate outgrowth) was 1.
For `CCc1nc(N)nc(N)c1-c1ccc(Cl)cc1` [Pyrimethamine], the “inhibition of outgrowth of liberated bradyzoites (in words)” value (TgME49-EW bradyzoites) was “only active when used continuously”, the EC50 (TgME49-Fluc [1]; Toxoplasma gondii) was 330 nM and the EC90 (TgME49-Fluc [1]; [9]) was 551 nM. The “potency after 4 h treatment vs continuous treatment (in words)” value (TgME49-Fluc [2]) was “only effective when used for 72 h treatment”.
In the case of `Nc1ccc(S(=O)(=O)Nc2ncccn2)cc1` [Sulfadiazine], the “survival vs vehicle control” value (TgME49-FLuc tachyzoites [8]) is reported as “survived significantly longer”, the weight loss (TgME49-FLuc tachyzoites [7]; [11]) is reported as “little weight loss” and the Culture positive (TgME49-FLuc tachyzoites [7]; [11]) is reported as 6. The Plaque positive (TgME49-FLuc tachyzoites [7]; [11]) was 7, the Survivors (TgME49-FLuc tachyzoites [7]; [11]) was 8 and the “mice harboring chronic infection (of 8)” value (TgME49-FLuc tachyzoites [7]; Experiment 1, sulfadiazine in drinking water) was 7.

Reference: PMC12415985 (Journal of medicinal chemistry, 2025)
